Data on 13 molecules can be found in PubChem BioAssay AID1480 (NMMLSC, 2009).

The list shows a part of the results. A number with no mark means an inactive call. The source made the active and inactive calls.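 How the source made its calls: active means fluorescence in ABCG2-expressing cells above the plate's control-well mean plus 3 SD (cut at about 15 in these data); inactive means the rest.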

The nature of the assay: compound autofluorescence in ABCG2-expressing IgMXP3 cells, confirmation, artefact control for ABC transporter inhibitor project, cell-based, 488/530 nm, flow cytometry (AID 1480). To be noted: compound autofluorescence 488/530 nm, at 6.6 µM, stronger effect = higher value. The method in brief:
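Material: ABCG2-expressing drug-resistant IgMXP3 cells | Input: 3 million cells/mL final | Medium: JC-1 kit assay buffer | Probe or stimulus: no JC-1 substrate | Times: Cell–compound exposure 10 min, 25 °C, end-over-end rotation | Measured by: High-throughput flow cytometry, green FL1 channel fluorescence | Evaluation: Compound-well median cell fluorescence minus DMSO-well median fluorescence | Benchmarks: DMSO-only wells as cell background reference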
(Flow cytometry measures light scatter and fluorescence of single cells or particles in a stream.)
In the case of `COc1cccc(NC(=O)c2ccc(Cn3cc([N+](=O)[O-])cn3)o2)c1`, the fluorescence is 9.06.

`Cc1c(CCOC(=O)CC23CC4CC(CC(C)(C4)C2)C3)sc[n+]1Cc1ccc([N+](=O)[O-])cc1`: the fluorescence is -1.69.

As to `CCOCC(=O)Nc1sc2c(c1C(=O)OCC)CCCC2`, the fluorescence is 3.96.

For the molecule `Cc1ccc(-n2c(SCC(=O)Nc3ncc(Cl)cc3Cl)nc3ccccc32)cc1`, the fluorescence is -0.59.

On to `Cc1ccc(OCC(O)CN2CCN(CC(O)COc3ccc(C)cc3Cl)CC2)c(Cl)c1` (stereo not drawn), for which the fluorescence is 31.2 (active).

For the molecule `CCOC(=O)c1sc(NC(=O)CSc2nnc(-c3ccco3)o2)c(C(=O)OCC)c1C`, the fluorescence was 2.51.

With `C/C(=N\Nc1ncc(Cl)cc1Cl)c1ccc(S(=O)(=O)NCc2ccco2)cc1`, the fluorescence is -1.09.

Regarding `CCN1/C(=C/c2ccc3ccc(C)cc3[n+]2CC)Sc2ccccc21`, the fluorescence was 228 (active).

Take `O=C(Cc1c[nH]c2ccccc12)N/N=C/c1cccc(F)c1`: the fluorescence is -0.24.

In the case of `Cc1cccc2cc(CN(Cc3cccs3)C(c3nnnn3C3CCCC3)C(C)C)c(=O)[nH]c12` (stereo not drawn), the fluorescence was -2.04.

As for `COc1ccc(-n2c(C)cc(C(=O)COC(=O)c3cc(OC)c(OC)cc3NC(=O)c3cccs3)c2C)cc1`, the fluorescence is 1.61.

On to `COc1ccc(C)cc1NC(=O)C(Sc1ccccc1)c1ccccc1` (stereo not drawn), for which the fluorescence was -1.74.

With `C=CCn1c(SCCOc2ccc(OC)cc2)nnc1C(NC(=O)c1ccc(OC)cc1)C(C)C` (stereo not drawn), the fluorescence was 65.8 (active).
